Data on one compound can be found in paper PMC8682075 (Biochimie, 2020).

The target of experiment [1] is T1, MMUT (methylmalonyl-CoA mutase) (Homo sapiens, UniProt P22033).
T1 sequence (P22033 33-750): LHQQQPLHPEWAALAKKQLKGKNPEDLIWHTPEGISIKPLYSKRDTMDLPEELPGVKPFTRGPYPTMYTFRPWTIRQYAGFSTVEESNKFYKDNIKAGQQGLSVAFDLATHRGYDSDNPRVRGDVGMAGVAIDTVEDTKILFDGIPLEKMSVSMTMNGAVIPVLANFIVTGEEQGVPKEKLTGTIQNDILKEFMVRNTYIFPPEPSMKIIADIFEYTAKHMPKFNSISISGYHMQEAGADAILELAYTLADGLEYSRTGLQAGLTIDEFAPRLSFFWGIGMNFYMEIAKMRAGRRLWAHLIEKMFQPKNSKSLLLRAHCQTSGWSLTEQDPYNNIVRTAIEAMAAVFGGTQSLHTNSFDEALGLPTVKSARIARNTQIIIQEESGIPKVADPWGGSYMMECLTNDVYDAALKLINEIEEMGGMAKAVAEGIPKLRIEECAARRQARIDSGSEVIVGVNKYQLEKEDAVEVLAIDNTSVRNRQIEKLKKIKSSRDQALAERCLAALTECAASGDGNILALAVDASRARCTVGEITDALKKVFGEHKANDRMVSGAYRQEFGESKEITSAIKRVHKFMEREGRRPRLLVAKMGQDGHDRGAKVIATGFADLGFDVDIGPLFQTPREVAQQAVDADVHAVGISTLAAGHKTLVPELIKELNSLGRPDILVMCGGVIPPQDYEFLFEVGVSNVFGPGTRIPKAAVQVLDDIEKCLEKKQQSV
As to the kind of experiment: Coupled thiokinase/DTNB spectrophotometric MMUT activity assay. The format is biochemical. The procedure, abridged: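 In the coupled kinetic assay, succinyl-CoA was converted by thiokinase to CoA, which was detected spectrophotometrically with DTNB. C-terminally His-tagged MMUT was at 10 nM. Enzymatically made (R)-methylmalonyl-CoA was fixed at 4 mM. Adenosylated cofactor was varied per cofactor, from 0.031 μM at lowest to 12 μM at highest. K_M,app and k_cat come from ≥5 replicates over ≥2 independent experiments and two biological samples.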

In experiment [2] the test system is MMUT variants G648D, V633G, G717V, P86L, Y100C, Y231N. As to the kind of experiment: Activity screen. Conditions: cobamide 1 μM, variants 0.1 μM (G717V 1 μM), 30 minutes. The format is biochemical, human. The procedure, abridged:
(§1)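 At 30 °C, reaction was started with thiokinase, MgCl₂, ADP and methylmalonyl-CoA. Final levels were cofactor 1 μM and (R)-methylmalonyl-CoA 2 mM. Enzyme was WT 0.01 μM, G717V 1 μM, other variants 0.1 μM. After 30 min, an aliquot went into 2.5 mM DTNB; CoA was taken from A412 (ε 14,150 M⁻¹ cm⁻¹).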

The target in experiment [3] is T1, MMUT (methylmalonyl-CoA mutase). Conditions: cited from earlier work.
Another experiment addresses T2, MMUT WT (Homo sapiens, UniProt P22033).
T2 sequence (P22033 33-750): T1 sequence (P22033 33-750)
The experiment can be described thus: Activity screen. The format is biochemical. Conditions: cobamide 1 μM, MMUT WT 0.01 μM, 30 minutes. In a few lines: as §1

For experiment [4], the target named is T1, MMUT (methylmalonyl-CoA mutase). Conditions: read-out: KM, app; previously reported value ref 57; cited from earlier work.
Experiment [5] has the same target. The experiment can be described thus: Cobamide equilibrium binding by quenching of intrinsic protein fluorescence. Conditions: MMUT 0.2 μM, fluorescence quenching. The procedure, abridged: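 Fluorescence quenching used MMUT at 0.2 μM, from N-terminal His-tag (E. coli BL21(DE3)pLysS) and C-terminal His-tag preparations. Adenosylated cofactor was titrated at 0.19–2.5 μM or 0.23–2.5 μM, depending on cofactor class. Plate-reader excitation/emission was 282/340 nm. Kd came from a quadratic fit allowing for ligand depletion. Values were averaged over ≥5 technical replicates from ≥2 independent experiments.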

Read-outs that look alike come from different tables or passages of the source.

For the compound `C/C1=C2/[N-][C@H]([C@H](CC(N)=O)[C@@]2(C)CCC(=O)NC[C@@H](C)OP(=O)([O-])O[C@H]2[C@@H](O)[C@@H](n3cnc4cc(C)c(C)cc43)O[C@@H]2CO)[C@]2(C)N=C(/C(C)=C3N=C(/C=C4N=C1[C@@H](CCC(N)=O)C\4(C)C)[C@@H](CCC(N)=O)[C@]\3(C)CC(N)=O)[C@@H](CCC(N)=O)[C@]2(C)CC(N)=O.[CH2-][C@H]1O[C@@H](n2cnc3c(N)ncnc32)[C@H](O)[C@@H]1O.[Co]` [AdoCbl, adenosylcobalamin, reference compound], the “MMUT activity with the cobamide (in words)” value in experiment [1] (coupled spectrophotometric assay) is “active”. Also, the Km in experiment [1] (read-out: KM, app, methylmalonyl-CoA 4 mM, MMUT 10 nM) is 0.04 ± 0.02 µM; in experiment [4], 0.05 µM. Further, the “activity of MMUT variants with the cobamide (in words)” value in experiment [2] is “significantly reduced specific activity”. Further, the Kd is 40 nM in experiment [3] (previous study of MMUT ref 49), 270 ± 110 nM in experiment [3] (previous study of MMUT ref 50) and 80 ± 30 nM in experiment [5]. Moreover, the “activity of WT MMUT with the cobamide (in words)” value at MMUT WT was “active”.
